# Measured values reported in ChEMBL document CHEMBL1629657, “In vitro antimicrobial activity of a new cephalosporin, ceftaroline, and determination of quality control ranges for MIC testing” (2009).
# Experiments:
# Type in all cases: functional
# [1] = tested on: Providencia rettgeri; test: Antimicrobial activity against Proteus rettgeri by broth microdilution method
# Method in brief: (§1)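 Clinical isolates were tested by CLSI broth microdilution in unsupplemented cation-adjusted Mueller-Hinton broth. The read-out was the MIC, reported as MIC90 (μg/ml) per species or phenotypic group. Ceftriaxone, levofloxacin and imipenem were run in parallel as comparators.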
# [2] = tested on: Streptococcus viridans; test: Antimicrobial activity against Streptococcus viridans group clinical isolate by broth microdilution method
# Method in brief: (§2)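 Streptococcal isolates were tested by CLSI broth microdilution in cation-adjusted Mueller-Hinton broth supplemented with 3% lysed horse blood. The read-out was the MIC, with MIC90 (μg/ml) reported per group. Ceftriaxone, levofloxacin and imipenem served as comparators.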
# [3] = tested on: Streptococcus pneumoniae; test: Antimicrobial activity against penicillin-susceptible Streptococcus pneumoniae by broth microdilution method; method in brief: as §2
# [4] = tested on: Escherichia coli; test: Antimicrobial activity against ESBL-positive Escherichia coli by broth microdilution method; method in brief: as §1
# [5] = tested on: Staphylococcus aureus; test: Antimicrobial activity against methicillin-resistant Staphylococcus aureus by broth microdilution method
# Method in brief: (§3)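 Isolates of the stated resistance phenotype were tested by CLSI broth microdilution in unsupplemented cation-adjusted Mueller-Hinton broth. Ceftaroline was compared with ceftriaxone, levofloxacin and imipenem. Activity was expressed as MICs (MIC90 in μg/ml).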
# [6] = tested on: Streptococcus pneumoniae; test: Antimicrobial activity against penicillin-intermediate Streptococcus pneumoniae by broth microdilution method
# Method in brief: (§4)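 CLSI broth microdilution in cation-adjusted Mueller-Hinton broth with 3% lysed horse blood, against streptococcal clinical isolates of the stated phenotype. Ceftaroline was compared with ceftriaxone, levofloxacin and imipenem. Activity was expressed as MICs (MIC90 in μg/ml).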
# [7] = tested on: Providencia stuartii; test: Antimicrobial activity against Proteus stuartii by broth microdilution method; method in brief: as §1
# [8] = tested on: Morganella morganii; test: Antimicrobial activity against Morganella morganii by broth microdilution method; method in brief: as §1
# [9] = tested on: Klebsiella pneumoniae; test: Antimicrobial activity against ESBL-positive Klebsiella pneumoniae by broth microdilution method; method in brief: as §1
# [10] = tested on: Haemophilus influenzae; test: Antimicrobial activity against beta-lactamase-positive Haemophilus influenzae by broth microdilution method
# Method in brief: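 H. influenzae isolates were tested by CLSI broth microdilution using Haemophilus test medium. The MIC was read and MIC90 (μg/ml) reported for the group. Ceftriaxone, levofloxacin and imipenem served as comparators.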
# [11] = tested on: Shigella sp.; test: Antimicrobial activity against Shigella spp. by broth microdilution method; method in brief: as §1
# [12] = tested on: Salmonella sp.; test: Antimicrobial activity against Salmonella spp. by broth microdilution method; method in brief: as §1
# [13] = tested on: Klebsiella pneumoniae; test: Antimicrobial activity against ESBL-negative Klebsiella pneumoniae by broth microdilution method; method in brief: as §1
# [14] = tested on: Streptococcus pyogenes; test: Antimicrobial activity against macrolide-resistant Streptococcus pyogenes by broth microdilution method; method in brief: as §4
# [15] = tested on: Escherichia coli; test: Antimicrobial activity against ESBL-negative Escherichia coli by broth microdilution method; method in brief: as §1
# [16] = tested on: Enterococcus faecalis; test: Antimicrobial activity against Enterococcus faecalis by broth microdilution method; method in brief: as §1
# [17] = tested on: Pseudomonas aeruginosa; test: Antimicrobial activity against Pseudomonas aeruginosa by broth microdilution method; method in brief: as §1
# [18] = tested on: Proteus mirabilis; test: Antimicrobial activity against Proteus mirabilis by broth microdilution method; method in brief: as §1
# [19] = tested on: Streptococcus pyogenes; test: Antimicrobial activity against macrolide-susceptible Streptococcus pyogenes by broth microdilution method; method in brief: as §4
# [20] = tested on: Moraxella catarrhalis; test: Antimicrobial activity against Moraxella catarrhalis by broth microdilution method; method in brief: as §1
# [21] = tested on: Haemophilus influenzae; test: Antimicrobial activity against beta-lactamase-negative ampicillin resistant Haemophilus influenzae by broth microdilution method
# Method in brief: (§5)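 CLSI broth microdilution in Haemophilus test medium (cation-adjusted Mueller-Hinton base) against clinical H. influenzae isolates of the stated phenotype. Ceftaroline was compared with ceftriaxone, levofloxacin and imipenem. Activity was expressed as MICs (MIC90 in μg/ml).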
# [22] = tested on: Haemophilus influenzae; test: Antimicrobial activity against beta-lactamase-negative Haemophilus influenzae by broth microdilution method; method in brief: as §5
# [23] = tested on: Listeria monocytogenes; test: Antimicrobial activity against Listeria monocytogenes by broth microdilution method; method in brief: as §1
# [24] = tested on: Staphylococcus; test: Antimicrobial activity against methicillin-susceptible coagulase-negative Staphylococcus by broth microdilution method; method in brief: as §1
# [25] = tested on: Klebsiella aerogenes; test: Antimicrobial activity against ESBL-negative Enterobacter aerogenes by broth microdilution method; method in brief: as §1
# [26] = tested on: Serratia marcescens; test: Antimicrobial activity against Serratia marcescens by broth microdilution method; method in brief: as §1
# [27] = tested on: Stenotrophomonas maltophilia; test: Antimicrobial activity against Stenotrophomonas maltophilia by broth microdilution method; method in brief: as §1
# [28] = tested on: Staphylococcus aureus; test: Antimicrobial activity against methicillin-susceptible Staphylococcus aureus by broth microdilution method; method in brief: as §1
# [29] = tested on: Streptococcus agalactiae; test: Antimicrobial activity against Streptococcus agalactiae by broth microdilution method; method in brief: as §2
# [30] = tested on: Enterococcus faecium; test: Antimicrobial activity against Enterococcus faecium by broth microdilution method; method in brief: as §1
# [31] = tested on: Enterococcus faecalis; test: Antimicrobial activity against vancomycin-susceptible Enterococcus faecalis by broth microdilution method; method in brief: as §1
# [32] = tested on: Burkholderia cepacia; test: Antimicrobial activity against Burkholderia cepacia by broth microdilution method; method in brief: as §1
# [33] = tested on: Streptococcus pneumoniae; test: Antimicrobial activity against penicillin-resistant Streptococcus pneumoniae by broth microdilution method; method in brief: as §4
# [34] = tested on: Staphylococcus aureus; test: Antimicrobial activity against vancomycin-intermediate Staphylococcus aureus by broth microdilution method; method in brief: as §1
# [35] = tested on: Corynebacterium jeikeium; test: Antimicrobial activity against Corynebacterium jeikeium by broth microdilution method; method in brief: as §1
# [36] = tested on: Enterococcus faecium; test: Antimicrobial activity against vancomycin-susceptible Enterococcus faecium by broth microdilution method; method in brief: as §1
# [37] = tested on: Streptococcus pneumoniae; test: Antimicrobial activity against levofloxacin-resistant Streptococcus pneumoniae by broth microdilution method; method in brief: as §4
# [38] = tested on: Proteus vulgaris; test: Antimicrobial activity against Proteus vulgaris by broth microdilution method; method in brief: as §1
# [39] = tested on: Enterobacter cloacae; test: Antimicrobial activity against ESBL-negative Enterobacter cloacae by broth microdilution method; method in brief: as §1
# [40] = tested on: Staphylococcus aureus; test: Antimicrobial activity against vancomycin-resistant Staphylococcus aureus by broth microdilution method; method in brief: as §3
# [41] = tested on: Staphylococcus; test: Antimicrobial activity against methicillin-resistant coagulase-negative Staphylococcus by broth microdilution method; method in brief: as §3
# [42] = tested on: Pseudomonas aeruginosa; test: Antimicrobial activity against multidrug resistant Pseudomonas aeruginosa by broth microdilution method; method in brief: as §3
structure (smiles),measurement,setting,value
CO/N=C(\C(=O)N[C@@H]1C(=O)N2C(C(=O)O)=C(CSc3nc(=O)c(O)nn3C)CS[C@H]12)c1csc(N)n1 [CEFTRIAXONE],MIC50,[1],0.06 µg/mL
same,MIC90,[1],0.25 µg/mL
same,MIC50,[2],0.12 µg/mL
same,MIC90,[2],1 µg/mL
same,MIC50,[3],0.03 µg/mL
same,MIC90,[3],0.06 µg/mL
same,MIC50,[4],> 32 µg/mL
same,MIC90,[4],> 32 µg/mL
same,MIC50,[5],32 µg/mL
same,MIC50,[6],0.25 µg/mL
same,MIC90,[6],0.5 µg/mL
same,MIC50,[7],0.06 µg/mL
same,MIC90,[7],0.25 µg/mL
same,MIC50,[8],0.5 µg/mL
same,MIC90,[8],32 µg/mL
same,MIC50,[9],32 µg/mL
same,MIC90,[9],> 32 µg/mL
same,MIC,[10],0.015 µg/mL
same,MIC50,[10],0.015 µg/mL
same,MIC90,[10],0.015 µg/mL
same,MIC,[11],0.03 µg/mL
same,MIC50,[11],0.03 µg/mL
same,MIC90,[11],0.06 µg/mL
same,MIC50,[12],0.06 µg/mL
same,MIC90,[12],> 32 µg/mL
same,MIC50,[13],0.06 µg/mL
same,MIC90,[13],0.12 µg/mL
same,MIC,[14],0.015 µg/mL
same,MIC50,[14],0.015 µg/mL
same,MIC90,[14],0.03 µg/mL
same,MIC50,[15],0.06 µg/mL
same,MIC90,[15],0.25 µg/mL
same,MIC50,[16],> 32 µg/mL
same,MIC90,[16],> 32 µg/mL
same,MIC50,[17],> 32 µg/mL
same,MIC90,[17],> 32 µg/mL
same,MIC,[18],0.015 µg/mL
same,MIC50,[18],0.015 µg/mL
same,MIC90,[18],0.015 µg/mL
same,MIC,[19],0.015 µg/mL
same,MIC50,[19],0.015 µg/mL
same,MIC90,[19],0.03 µg/mL
same,MIC50,[20],0.5 µg/mL
same,MIC90,[20],1 µg/mL
same,MIC50,[21],0.12 µg/mL
same,MIC90,[21],0.12 µg/mL
same,MIC,[22],0.015 µg/mL
same,MIC50,[22],0.015 µg/mL
same,MIC90,[22],0.015 µg/mL
same,MIC50,[23],> 32 µg/mL
same,MIC90,[23],> 32 µg/mL
same,MIC50,[24],2 µg/mL
same,MIC90,[24],8 µg/mL
same,MIC50,[25],0.12 µg/mL
same,MIC90,[25],> 32 µg/mL
same,MIC50,[26],0.25 µg/mL
same,MIC90,[26],2 µg/mL
same,MIC50,[27],> 32 µg/mL
same,MIC90,[27],> 32 µg/mL
same,MIC50,[28],4 µg/mL
same,MIC90,[28],4 µg/mL
same,MIC,[29],0.06 µg/mL
same,MIC50,[29],0.06 µg/mL
same,MIC90,[29],0.12 µg/mL
same,MIC,[30],> 32 µg/mL
same,MIC50,[30],> 32 µg/mL
same,MIC90,[30],> 32 µg/mL
same,MIC,[31],> 32 µg/mL
same,MIC50,[31],> 32 µg/mL
same,MIC90,[31],> 32 µg/mL
same,MIC50,[32],> 32 µg/mL
same,MIC90,[32],> 32 µg/mL
same,MIC50,[33],2 µg/mL
same,MIC90,[33],8 µg/mL
same,MIC50,[34],> 32 µg/mL
same,MIC90,[34],> 32 µg/mL
same,MIC50,[35],> 32 µg/mL
same,MIC90,[35],> 32 µg/mL
same,MIC50,[36],> 32 µg/mL
same,MIC90,[36],> 32 µg/mL
same,MIC50,[37],0.25 µg/mL
same,MIC90,[37],2 µg/mL
same,MIC50,[38],1 µg/mL
same,MIC90,[38],> 32 µg/mL
same,MIC50,[39],0.25 µg/mL
same,MIC90,[39],0.5 µg/mL
same,MIC,[40],> 32 µg/mL
same,MIC50,[41],16 µg/mL
same,MIC90,[41],> 32 µg/mL
same,MIC,[42],16 µg/mL
